# Assay results gathered from unrelated publications.
# Organism: Klebsiella pneumoniae
# Observed: microbial growth
SMILES,assay,test system,setting,MIC
C[C@@H](O)[C@H]1C(=O)N2C(C(=O)O)=C(S[C@@H]3CN[C@H](C(=O)N(C)C)C3)[C@H](C)[C@H]12,broth dilution,ATCC13883,,0.125 µg/mL
Cc1onc(-c2ccccc2)c1C(=O)N[C@@H]1C(=O)N2[C@@H]1SC(C)(C)[C@@H]2C(=O)O,broth dilution,ATCC700603,,8 µg/mL
CC1(C)S[C@@H]2[C@H](NC(=O)[C@H](N)c3ccccc3)C(=O)N2[C@H]1C(=O)O,broth dilution,ATCC13883,,> 64 µg/mL
CO[C@@]1(NC(=O)Cc2cccs2)C(=O)N2C(C(=O)O)=C(COC(N)=O)CS[C@@H]21,broth dilution,ATCC43816,,1 µg/mL
CC1(C)S[C@@H]2[C@H](NC(=O)[C@H](N)c3ccccc3)C(=O)N2[C@H]1C(=O)O,broth dilution,ATCC700603,,8 µg/mL
CN(C)[C@@H]1C(O)=C(C(N)=O)C(=O)[C@@]2(O)C(O)=C3C(=O)c4c(O)cccc4[C@@](C)(O)[C@H]3C[C@@H]12,broth dilution,ATCC10031,12 h,0.13 µg/mL
CN(C)[C@@H]1C(O)=C(C(N)=O)C(=O)[C@@]2(O)C(O)=C3C(=O)c4c(O)cccc4[C@@](C)(O)[C@H]3C[C@@H]12,broth dilution,ATCC43816,,2 µg/mL
CO/N=C(\C(=O)N[C@@H]1C(=O)N2C(C(=O)O)=C(CSc3nc(=O)c(=O)[nH]n3C)CS[C@H]12)c1csc(N)n1,broth dilution,ATCC700603,,> 512 µg/mL
CCCCCCC#Cc1cncc(-c2nnc(SCc3ccc([N+](=O)[O-])o3)n2CCCN)c1,broth dilution,DSM30104,,> 64 µg/mL
C[C@H]1[C@H](NC(=O)/C(=N\OC(C)(C)C(=O)O)c2csc(N)n2)C(=O)N1S(=O)(=O)O,broth dilution,ATCC13883,,0.0625 µg/mL
CCCCCCC#Cc1cncc(-c2nnc(SCc3cc(C(F)(F)F)cc(C(F)(F)F)c3)n2CCCN)c1,broth dilution,DSM30104,,32 to 64 µg/mL
CCN1CCN(C(=O)N[C@@H](C(=O)N[C@@H]2C(=O)N3[C@@H]2SC(C)(C)[C@@H]3C(=O)O)c2ccccc2)C(=O)C1=O,broth dilution,ATCC43816,,4 µg/mL
CCCCCCC#Cc1cncc(-c2nnc(SCc3cc([N+](=O)[O-])cc([N+](=O)[O-])c3)n2CCCN)c1,broth dilution,DSM30104,,> 64 µg/mL
Cc1cc(NS(=O)(=O)c2ccc(N)cc2)no1,broth dilution,ATCC43816,,64 µg/mL
CNC(C)C1CCC(N)C(OC2C(N)CC(N)C(OC3OCC(C)(O)C(NC)C3O)C2O)O1 (stereo not drawn),broth dilution,ATCC13883,,2 µg/mL
CN(C)[C@@H]1C(O)=C(C(N)=O)C(=O)[C@@]2(O)C(O)=C3C(=O)c4c(O)cccc4[C@@](C)(O)[C@H]3C[C@@H]12,broth dilution,ATCC27736,16 h,3.1 µM
CN(C)[C@@H]1C(O)=C(C(N)=O)C(=O)[C@@]2(O)C(O)=C3C(=O)c4c(O)cccc4[C@@](C)(O)[C@H]3C[C@@H]12,broth dilution,ATCC13883,,1 µg/mL
CN(C)c1cc(NC(=O)CNC(C)(C)C)c(O)c2c1C[C@H]1C[C@H]3[C@H](N(C)C)C(O)=C(C(N)=O)C(=O)[C@@]3(O)C(O)=C1C2=O,broth dilution,ATCC43816,,< 0.5 µg/mL
CCCCCCCCCCCC[N+](C)(C)Cc1ccccc1,,ATCC4352,,8 µM
C[C@H]1[C@H](NC(=O)/C(=N\OC(C)(C)C(=O)O)c2csc(N)n2)C(=O)N1S(=O)(=O)O,broth dilution,ATCC43816,,< 0.5 µg/mL
CCCCCCC#Cc1cncc(-c2nnc(SCc3cc([N+](=O)[O-])cc([N+](=O)[O-])c3)n2CCOC2OC(CN)C(O)C2O)c1 (stereo not drawn),broth dilution,DSM30104,,> 64 µg/mL
